The nature of data set [1]: Unbound fraction in Sprague-Dawley rat at 0.5 mg/kg, iv measured upto 1440 mins by LC/MS/MS analysis. The class given is ADME, organism-based. Conditions: in vivo.
Data set [2] deals with Aspergillus fumigatus. Put plainly: Inhibition of Sterol methyl transferase in Aspergillus fumigatus ATCC 204305 assessed as accumulation of lanosterol at 2 ug/mL measured per 100 mg of mycelia by LC/MS analysis (Rvb= 0 nmol). The following applies: dose 2.0 µg/ml. In a few lines: (§1)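 Cultures of A. fumigatus ATCC 204305 (1 × 10⁴ CFU/mL in YNB with 2% glucose and amino-acid mix) were grown 24 h at 35 °C, then exposed to compound for 24 h. Mycelia were saponified in 25% ethanolic KOH at 85 °C for 1 h and extracted with n-hexane. Extracts were dried, redissolved in acetone at 200 μL per 100 mg dry mycelium, and analysed on a C18 column at 40 °C with acetonitrile gradient.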

The nature of data set [3]: Clearance in Sprague-Dawley rat at 0.5 mg/kg, iv measured upto 1440 mins by LC/MS/MS analysis. The data set is classed as ADME, organism-based. The following applies: in vivo.
The subject of data set [4] is Aspergillus fumigatus. The data set is described as follows: Inhibition of Sterol methyl transferase in Aspergillus fumigatus ATCC 204305 assessed as accumulation of eburicol at 2 ug/mL measured per 100 mg of mycelia by LC/MS analysis (Rvb= 0 nmol). Conditions: dose 2.0 µg/ml. The method in brief:
as §1

A short description of data set [5]: Volume of distribution at steady state in Sprague-Dawley rat at 0.5 mg/kg, iv measured upto 1440 mins by LC/MS/MS analysis. The class given is ADME, organism-based. The following applies: in vivo, read-out: Vdss.
Data set [6] is described as follows: Metabolic stability in rat liver microsomes assessed as parent compound remaining at 0.5 uM incubated for 30 mins by LC/MS/MS analysis. The class given is ADME, Microsome. Conditions: read-out: Stability. In a few lines:
(§2)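 Compound at 0.5 μM was incubated with liver microsomes at 0.5 mg protein/mL at 37 °C. Buffer was 50 mM Tris-HCl pH 7.4 with 150 mM KCl, 10 mM MgCl2 and 1 mM NADPH. Reactions were stopped at 0 and 30 min with MeCN/MeOH 1:1. Percent remaining was taken from LC/MS/MS peak area ratio, in duplicate.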

The subject of data set [7] is Mus musculus. The data set is described as follows: In vivo antifungal activity against Aspergillus fumigatus infected in ICR mouse assessed as reduction in serum-galactomannan at 30 mg/kg, iv administered at 2 to 50 hrs post-inoculation and measured after 60 hrs by GM analysis. The data set is classed as functional, organism-based. The method in brief:
(§3)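 Male ICR mice (5 weeks) were immunosuppressed with intraperitoneal cyclophosphamide, 150 mg/kg on day −4 and 100 mg/kg on day −1. Mice were infected intravenously with about 1.5 × 10⁵ conidia in saline. Tail-vein dosing was at 2, 16, 21, 26, 40, 45 and 50 h, in 5% DMSO/5% Cremophor EL/4% glucose or 5% glucose. Samples were taken at 60 h, five mice per group, and analysed by Dunnett's test against untreated controls.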

For data set [8], the system named is Mus musculus. Put plainly: In vivo antifungal activity against Aspergillus fumigatus infected in ICR mouse assessed as log reduction in fungal burden with 18S rRNA in kidney at 30 mg/kg, iv administered at 2 to 50 hrs post-inoculation and measured after 60 hrs by RT-qPCR analysis. The data set is classed as functional. In a few lines:
as §3
(Quantitative PCR measures a nucleic acid by following its amplification.)

For data set [9], the system named is Aspergillus fumigatus. Put plainly: Inhibition of Sterol methyl transferase in Aspergillus fumigatus ATCC 204305 assessed as accumulation of ergosterol at 2 ug/mL measured per 100 mg of mycelia by LC/MS analysis (Rvb= 144 nmol). Conditions: dose 2.0 µg/ml. In a few lines:
as §1

The subject of data set [10] is Aspergillus fumigatus. Put plainly: Antifungal activity against Aspergillus fumigatus ATCC 204305 assessed as inhibition of fungal growth incubated for 48 hrs in presence of 50% heat-inactivated bovine serum by broth microdilution method. The following applies: ATCC 204305, 48 h, in the assay text read “incubated for 48 hrs” for “incubated for 24 hrs”. The class given is functional. In a few lines:
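Broth microdilution per CLSI M38-A2 with modifications. Conidia at about 1 × 10⁴ CFU/mL were grown for 48 h at 35 °C in YNB with 2% glucose and complete amino-acid mix, buffered to pH 7.0 with 50 mM MOPS. Medium was with or without 50% heat-inactivated bovine serum. MIC was the lowest concentration giving no visible growth.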
(Broth dilution looks for growth in wells or tubes with falling amounts of substance.)

Data set [11] concerns Aspergillus fumigatus. Put plainly: Antifungal activity against Aspergillus fumigatus ATCC 204305 assessed as inhibition of fungal growth incubated for 48 hrs by broth microdilution method. Conditions: ATCC 204305, 48 h.
Data set [12] concerns Aspergillus fumigatus. The data set is described as follows: Inhibition of Sterol methyl transferase in Aspergillus fumigatus ATCC 204305 assessed as accumulation of zymosterol at 2 ug/mL measured per 100 mg of mycelia by LC/MS analysis (Rvb= 0 nmol). The following applies: dose 2.0 µg/ml. The method in brief:
as §1

The subject of data set [13] is Aspergillus fumigatus. The data set is described as follows: Antifungal activity against pan-azole resistant Aspergillus fumigatus SR47013 harbouring Cyp51A Y121F mutant assessed as inhibition of fungal growth incubated for 48 hrs by broth microdilution method. The following applies: SR47013, 48 h.
Data set [14] can be described thus: AUC in ICR mouse at 30 mg/kg, iv measured upto 360 mins by LC/MS/MS analysis. The class given is ADME, organism-based. Also noted: route intravenous, dose 30 mg/kg, time <=360. Conditions: in vivo. The method in brief: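 Male ICR mice, 6 weeks old. Dosed iv via tail vein at 30 mg/10 mL/kg (n = 3). The test agent was a solution in 5% DMSO, 5% Cremophor EL and 4% glucose; the reference azole was in 5% glucose. Blood (EDTA-2K plus heparin) was taken at 5, 30, 60, 180 and 360 min and spun to plasma. Proteins were precipitated with methanol before LC/MS/MS.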

Data set [15] can be described thus: Metabolic stability in human liver microsomes assessed as parent compound remaining at 0.5 uM incubated for 30 mins by LC/MS/MS analysis. The data set is classed as ADME, Microsome. The following applies: read-out: Stability. The method in brief:
as §2
On the technique in general: Microsomes from liver hold many membrane-bound enzymes, among them those of drug oxidation.

In brackets after ≈: the same amount, converted by molar mass. Activity calls are given as the source filed them. No cut-off for these calls is given here.

A word on the fraction unbound: it is free concentration divided by total concentration. In general, clearance refers to a measure of how efficiently the substance is removed, as volume per time. Lower therefore signals a low capacity for elimination. One may read the MIC50 as the lowest concentration that inhibits either 50% of growth or 50% of the strains tested, depending on the study. In general, MIC refers to the lowest concentration that inhibits growth of the organism. Broadly, the AUC is the area under the concentration-time curve, a measure of exposure. A lower AUC goes with low exposure. Take `CS(=O)(=O)c1ccc(-c2nc(-c3csc(N=C4NCCCN4)n3)cs2)cc1`: in data set [1], the unbound share (fraction unbound) at 24 h was 0.067. In addition, the Activity was 40 nmol in the data set on Aspergillus fumigatus [2], 1 nmol in the data set on Aspergillus fumigatus [4], 102 nmol with Aspergillus fumigatus [9] and 0 nmol in the data set with Aspergillus fumigatus [12]. Further, the clearance in data set [3] stood at 12.3 mL/min/kg. The Vd in data set [5] was 4.21 L/kg. Besides, the values for the remaining at 0.5 h, 0.5 µM in [6] and in [15] were 53% and 87%, respectively. The outcome in the data set on Mus musculus [7] was Active. For the same compound, the “log(activity)” value in the data set on Mus musculus [8] came out at 4. In addition, the MIC50 in the data set with Aspergillus fumigatus [10] was 4 µg/mL; in the data set with Aspergillus fumigatus [13], 2 µg/mL (≈ 4.77 µM). The MIC with Aspergillus fumigatus [11] is 2 µg/mL (≈ 4.77 µM). For the same compound, the AUC at 6 h in [14] came out at 48200 ng·h/mL.

The values are drawn from ChEMBL document CHEMBL5038599, “Identification of Thiazoyl Guanidine Derivatives as Novel Antifungal Agents Inhibiting Ergosterol Biosynthesis for Treatment of Invasive Fungal Infections” (J Med Chem, 2021).
